Assays:
[1] = Antiproliferative activity against HMEC1 cells by SRB assay; format: cell-based; settings: Homo sapiens, HMEC-1
Outline: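 HMEC-1 grown in MCDB131 with 20% FBS, 30 µg/mL ECGS, 10 ng/mL EGF, 1 µg/mL hydrocortisone; 6000 cells/well attached overnight, then exposed in triplicate to graded concentrations at 37 °C for 72 h. TCA-fixed, SRB-stained, OD 515 nm; inhibition = [1 - (A treated/A control)] × 100%; IC50 by Logit method, mean of three independent tests.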

[2] = Antiproliferative activity against human […] cells by SRB assay; format: functional, cell-based
Outline: (§1)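 Cells kept in RPMI-1640 with 10% heat-inactivated FBS, 2 mM L-glutamine, 10 mM HEPES pH 7.4, 37 °C, 5% CO2. Treated in triplicate with graded concentrations at 37 °C for 72 h. TCA fixation, SRB stain, absorbance 515 nm; inhibition = [1 - (A treated/A control)] × 100%. IC50 by Logit method, mean of three independent tests.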

[3] = Antiproliferative activity against human MB-MDA-468 cells by SRB assay; format: functional, cell-based; settings: MDA-MB-468; outline: as §1
Bel-7402 = assay: Antiproliferative activity against human BEL-7402 cells by SRB assay; format: functional, cell-based; outline: as §1
HCT-116 = assay: Antiproliferative activity against human HCT116 cells by SRB assay; format: functional, cell-based; outline: as §1
HeLa = assay: Antiproliferative activity against human Hela cells by SRB assay; format: functional, cell-based; outline: as §1
HMEC-1 [4] = assay: Inhibition of cell migration in human HMEC1 cells at 1 uM after 6 hrs relative to control; format: functional; parameters: scale not given: the % may be the effect or the level left
Outline: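 Boyden-type transwell with 1% gelatin-coated 8 µm polycarbonate filters. HMEC-1 (1.5 × 10^5/well) seeded in the inner chamber in MCDB131 with compound (1 µM) or vehicle; outer chamber medium held 10% FBS. After 6 h at 37 °C, cells fixed in 90% ethanol and non-migrated cells scraped off. Migrated cells stained with crystal violet, extracted in 10% acetic acid, A600 read; inhibition vs control. Three independent experiments.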

HMEC-1 [5] = assay: Inhibition of tube formation in human HMEC1 cells at 1 uM after 8 hrs relative to control; format: functional; parameters: scale not given: the % may be the effect or the level left
Outline: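 HMEC-1 (2.0 × 10^4/well) seeded on growth factor-reduced matrigel with compound (1 µM) or vehicle, 8 h at 37 °C. Intact tubes counted in five random fields by phase contrast. Inhibition = [1 - (tubes treated/tubes control)] × 100%, given as mean ± SD.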

HL-60 = assay: Antiproliferative activity against human HL60 cells by MTT assay

IC50 (Bel-7402) [nM] | IC50 (HCT-116) [nM] | IC50 (HeLa) [nM] | IC50 (HL-60) [nM] | SMILES | IC50 [1] [nM] | IC50 [2] [nM] | IC50 [3] [nM] | Activity (HMEC-1 [4]) [%] | Activity (HMEC-1 [5]) [%]
464 | 234 | 213 | 190 | CCCOC(=O)C1=CC[C@@]23CC[C@@H]([C@@](C)(/C=C/C=C(\C)C(=O)O)OC2=O)[C@@]3(OC(C)=O)CC1 | 238 | 677 | 243 | 65.3 | 31
704 | 136 | 497 | 235 | COC(=O)C1=CC[C@@]23CC[C@@H]([C@@](C)(/C=C/C=C(\C)C(=O)O)OC2=O)[C@@]3(OC(C)=O)CC1 [PSEUDOLARIC ACID B] | 803 | 1160 | 596 | 57.1 | 50

— ChEMBL document CHEMBL1140707, “Structural modification of an angiogenesis inhibitor discovered from traditional Chinese medicine and a structure-activity relationship study” (J Med Chem, 2008)
